Test results as given in ChEMBL document CHEMBL1667766, “Synthesis of elastin based peptides conjugated to benzisoxazole as a new class of potent antimicrobials--A novel approach to enhance biocompatibility” (2011).
Where a SMILES comes first, the peptide text is derived from it. The star is where a group is joined. X1 = Fc1ccc2c(C3CCN(*)CC3)noc2c1

Assays:
Assay type in all cases: functional
Aspergillus flavus [1] = experiment: Antifungal activity against Aspergillus flavus after 72 hrs by microdilution method
Aspergillus niger [2] = experiment: Antifungal activity against Aspergillus niger after 72 hrs by microdilution method
Aspergillus niger [3] = experiment: Antifungal activity against Aspergillus niger after 24 hrs by agar well diffusion method
Outline: (§1)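 Fungi subcultured in 25 mL nutrient broth for one day to give inoculum, then spread on solidified Sabouraud agar. Wells punched with a 6 mm cork borer and filled with 0.1 mL test solution in DMSO, prepared from a 1 mg/mL stock. Bavistin as reference, DMSO as negative control. Read-out is inhibition zone diameter (mm).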

Xanthomonas oryzae [4] = experiment: Antimicrobial activity against Xanthomonas oryzae after 72 hrs by microdilution method
Escherichia coli [5] = experiment: Antimicrobial activity against Escherichia coli after 72 hrs by microdilution method
Escherichia coli [6] = experiment: Antimicrobial activity against Escherichia coli after 24 hrs by agar well diffusion method
Outline: (§2)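 Bacteria grown in nutrient broth at 37 °C for 24 h, subcultured in 25 mL broth at room temperature, then spread on nutrient agar. Wells (6 mm cork borer) filled with 0.1 mL test solution in DMSO, prepared from a 1 mg/mL stock. Amoxicillin as reference, DMSO as negative control. Plates kept 24 h at 37 °C; inhibition zone measured in mm.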

Aspergillus flavus [7] = experiment: Antifungal activity against Aspergillus flavus after 24 hrs by agar well diffusion method; outline: as §1
Staphylococcus [8] = experiment: Antimicrobial activity against coagulase positive Staphylococcus after 24 hrs by agar well diffusion method; outline: as §2
Klebsiella pneumoniae [9] = experiment: Antimicrobial activity against Klebsiella pneumoniae after 72 hrs by microdilution method
Fusarium oxysporum [10] = experiment: Antifungal activity against Fusarium oxysporum after 24 hrs by agar well diffusion method; outline: as §1
Staphylococcus [11] = experiment: Antimicrobial activity against coagulase positive Staphylococcus after 72 hrs by microdilution method
Klebsiella pneumoniae [12] = experiment: Antimicrobial activity against Klebsiella pneumoniae after 24 hrs by agar well diffusion method; outline: as §2
Fusarium oxysporum [13] = experiment: Antifungal activity against Fusarium oxysporum after 72 hrs by microdilution method
Xanthomonas oryzae [14] = experiment: Antimicrobial activity against Xanthomonas oryzae after 24 hrs by agar well diffusion method

SMILES | MIC (Aspergillus flavus [1]) [µg/mL] | MIC (Aspergillus niger [2]) [µg/mL] | inhibition zone (IZ) (Aspergillus niger [3]) [mm] | MIC (Xanthomonas oryzae [4]) [µg/mL] | MIC (Escherichia coli [5]) [µg/mL] | inhibition zone (IZ) (Escherichia coli [6]) [mm] | inhibition zone (IZ) (Aspergillus flavus [7]) [mm] | inhibition zone (IZ) (Staphylococcus [8]) [mm] | MIC (Klebsiella pneumoniae [9]) [µg/mL] | inhibition zone (IZ) (Fusarium oxysporum [10]) [mm] | MIC (Staphylococcus [11]) [µg/mL] | inhibition zone (IZ) (Klebsiella pneumoniae [12]) [mm] | MIC (Fusarium oxysporum [13]) [µg/mL] | inhibition zone (IZ) (Xanthomonas oryzae [14]) [mm]
CC(C)[C@H](NC(=O)CNC(=O)[C@@H]1CCCN1C(=O)[C@H](Cc1ccccc1)NC(=O)CNC(=O)[C@H](CCC(=O)O)NC(=O)CN)C(=O)NCC(=O)N[C@H](C(=O)N1CCC[C@H]1C(=O)NCC(=O)N[C@H](C(=O)NCC(=O)N[C@H](C(=O)N1CCC[C@H]1C(=O)NCC(=O)N[C@H](C(=O)NCC(=O)N[C@H](C(=O)N1CCC[C@H]1C(=O)NCC(=O)N[C@@H](Cc1ccccc1)C(=O)NCC(=O)N[C@@H](Cc1ccccc1)C(=O)N1CCC[C@H]1C(=O)NCC(=O)N[C@@H](Cc1ccccc1)C(=O)NCC(=O)N[C@@H](Cc1ccccc1)C(=O)N1CCC[C@H]1C(=O)N1CCC(c2noc3cc(F)ccc23)CC1)C(C)C)C(C)C)C(C)C)C(C)C)C(C)C.O=C(O)C(F)(F)F (H-GEGFPGVGVPGVGVPGVGVPGFGFPGFGFP-X1) | 3 | 3 | 36 | 9 | 10 | 15 | 32 | 20 | 9 | 31 | 11 | 17 | 4 | 18
CC[C@@H](C)[C@H](NC(=O)CNC(=O)CN)C(=O)N1CCC[C@H]1C(=O)N1CCC(c2noc3cc(F)ccc23)CC1.O=C(O)C(F)(F)F | 16 | 13 | 22 | 12 | 15 | 20 | 14 | 12 | 12 | 18 | 14 | 14 | 17 | 15
C[C@H](NC(=O)CNC(=O)CN)C(=O)N1CCC[C@H]1C(=O)N1CCC(c2noc3cc(F)ccc23)CC1.O=C(O)C(F)(F)F (H-GGAP-X1) | 18 | 15 | 19 | 13 | 17 | 18 | 13 | 11 | 14 | 16 | 16 | 12 | 19 | 13
Fc1ccc2c(C3CCNCC3)noc2c1 | > 50 | > 50 | 3 | > 50 | > 50 | 3 | 2 | 3 | > 50 | 4 | > 50 | 3 | > 50 | 4
NCC(=O)NCC(=O)N[C@@H](Cc1ccccc1)C(=O)N1CCC[C@H]1C(=O)N1CCC(c2noc3cc(F)ccc23)CC1.O=C(O)C(F)(F)F (H-GGFP-X1) | 15 | 11 | 25 | 11 | 14 | 22 | 16 | 14 | 11 | 20 | 13 | 15 | 16 | 16
